In brackets after ≈: the same amount, converted by molar mass.
Columns and labels:
Neisseria gonorrhoeae [1] = experiment: Minimum inhibitory concentration of compound against Neisseria gonorrhoeae AS 7720; assay type: functional
How it was run: (§1)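 Agar dilution on Kellogg agar, 10⁶ colony forming units, incubated 20 h at 36 °C in 5% CO₂; MIC is the lowest concentration giving no visible growth.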

Escherichia coli [2] = experiment: Minimum inhibitory concentration of compound against Escherichia coli delta 120; assay type: functional
Klebsiella aerogenes = experiment: Minimum inhibitory concentration of compound against Enterobacter aerogenes delta 220; assay type: functional
Proteus mirabilis = experiment: Minimum inhibitory concentration against Proteus mirabilis delta 89; assay type: functional
Neisseria gonorrhoeae [3] = experiment: Minimum inhibitory concentration of compound against Neisseria gonorrhoeae W2; assay type: functional; how it was run: as §1
Escherichia coli [4] = experiment: Antibacterial activity againist Escherichia coli 120 infected NMRI mice after peroral administration; assay type: functional; conditions: po
How it was run: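 ED50 in NMRI mice infected intraperitoneally with E. coli 120; compound given orally immediately and 5 h after infection.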

Salmonella typhimurium = experiment: Minimum inhibitory concentration of compound against Salmonella Typhimurium delta 119; assay type: functional, Salmonella enterica subsp. enterica serovar Typhimurium; conditions: Salmonella enterica
Klebsiella pneumoniae = experiment: Minimum inhibitory concentration of compound against Klebsiella pneumoniae delta 217; assay type: functional
Escherichia coli [5] = experiment: Antibacterial activity againist Escherichia coli 120 infected NMRI mice after subcutaneous administration; assay type: functional; conditions: sc
How it was run: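 ED50 in NMRI mice infected intraperitoneally with E. coli 120; compound given subcutaneously immediately and 5 h after infection.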

MIC (Neisseria gonorrhoeae [1]) | MIC (Escherichia coli [2]) | MIC (Klebsiella aerogenes) | MIC (Proteus mirabilis) | MIC (Neisseria gonorrhoeae [3]) | MIC (Salmonella typhimurium) | MIC (Klebsiella pneumoniae) | SMILES | ED50 (Escherichia coli [4]) | ED50 (Escherichia coli [5])
2 µg/mL (≈ 6.98 µM) | 10 µg/mL (≈ 34.9 µM) | 25 µg/mL (≈ 87.2 µM) | 2.5 µg/mL (≈ 8.72 µM) | 2 µg/mL (≈ 6.98 µM) | 3.12 µg/mL (≈ 10.9 µM) | 1.56 µg/mL (≈ 5.44 µM) | CCCS(=O)(=O)N1N=Cc2cc(Cl)ccc2B1O | 14 mg/kg | 
0.5 µg/mL (≈ 1.3 µM) | 6.25 µg/mL (≈ 16.2 µM) | 25 µg/mL (≈ 64.9 µM) | 1.56 µg/mL (≈ 4.05 µM) | 2 µg/mL (≈ 5.19 µM) | 3.12 µg/mL (≈ 8.1 µM) | 1.56 µg/mL (≈ 4.05 µM) | Cc1ccc(S(=O)(=O)N2N=Cc3sc(Br)cc3B2O)cc1 | ~15 mg/kg | 
> 8 µg/mL | 25 µg/mL (≈ 105 µM) | > 50 µg/mL | 25 µg/mL (≈ 105 µM) | > 8 µg/mL | 12.5 µg/mL (≈ 52.5 µM) | 6.25 µg/mL (≈ 26.3 µM) | Cc1ccc2c(c1)C=NN(S(C)(=O)=O)B2O | 42 mg/kg | 
1 µg/mL (≈ 2.82 µM) | 50 µg/mL (≈ 141 µM) | 50 µg/mL (≈ 141 µM) | 1.56 µg/mL (≈ 4.4 µM) | 1 µg/mL (≈ 2.82 µM) | 6.25 µg/mL (≈ 17.6 µM) | 3.12 µg/mL (≈ 8.8 µM) | Cc1ccc(S(=O)(=O)N2N=Cc3cc(C)sc3B2O)c(Cl)c1 | 25 mg/kg | 
> 8 µg/mL | 50 µg/mL (≈ 165 µM) | > 50 µg/mL | 50 µg/mL (≈ 165 µM) | > 8 µg/mL | 12.5 µg/mL (≈ 41.4 µM) | 50 µg/mL (≈ 165 µM) | O=S(=O)(c1ccccc1)N1N=Cc2ccc(O)cc2B1O | 100 mg/kg | 
2 µg/mL (≈ 5.28 µM) | 50 µg/mL (≈ 132 µM) | > 50 µg/mL | 12.5 µg/mL (≈ 33 µM) | 8 µg/mL (≈ 21.1 µM) | 6.25 µg/mL (≈ 16.5 µM) | 6.25 µg/mL (≈ 16.5 µM) | Cc1ccc(S(=O)(=O)N2N=Cc3ccc(Br)cc3B2O)cc1 | ~30 mg/kg | 
1 µg/mL (≈ 2.7 µM) | 3.12 µg/mL (≈ 8.41 µM) | 12.5 µg/mL (≈ 33.7 µM) | 1.56 µg/mL (≈ 4.2 µM) | 2 µg/mL (≈ 5.39 µM) | 0.78 µg/mL (≈ 2.1 µM) | 0.78 µg/mL (≈ 2.1 µM) | O=S(=O)(c1ccccc1)N1N=Cc2sc(Br)cc2B1O | ~20 mg/kg | 
2 µg/mL (≈ 5.71 µM) | > 50 µg/mL | > 50 µg/mL | 3.12 µg/mL (≈ 8.91 µM) | 8 µg/mL (≈ 22.8 µM) | > 50 µg/mL | 25 µg/mL (≈ 71.4 µM) | Cc1ccc(S(=O)(=O)N2N=Cc3c(ccc4ccccc34)B2O)cc1 | > 100 mg/kg | 
1 µg/mL (≈ 2.94 µM) | 25 µg/mL (≈ 73.4 µM) | 50 µg/mL (≈ 147 µM) | 1.56 µg/mL (≈ 4.58 µM) | 1 µg/mL (≈ 2.94 µM) | 5 µg/mL (≈ 14.7 µM) | 2.5 µg/mL (≈ 7.34 µM) | Cc1ccc(S(=O)(=O)N2N=Cc3sc(Cl)cc3B2O)cc1 | 28 mg/kg | 
> 8 µg/mL | > 50 µg/mL | > 50 µg/mL | > 50 µg/mL | > 8 µg/mL | > 50 µg/mL | > 50 µg/mL | CS(=O)(=O)N1N=Cc2sccc2B1O | 113 mg/kg | 
0.5 µg/mL (≈ 1.56 µM) | 25 µg/mL (≈ 78.1 µM) | 50 µg/mL (≈ 156 µM) | 1.56 µg/mL (≈ 4.87 µM) | 0.5 µg/mL (≈ 1.56 µM) | 6.25 µg/mL (≈ 19.5 µM) | 0.78 µg/mL (≈ 2.44 µM) | Cc1cc2c(s1)C=NN(S(=O)(=O)c1ccccc1C)B2O | 50 mg/kg | 
2 µg/mL (≈ 6.29 µM) | 25 µg/mL (≈ 78.6 µM) | > 50 µg/mL | 6.25 µg/mL (≈ 19.6 µM) | 8 µg/mL (≈ 25.1 µM) | 6.25 µg/mL (≈ 19.6 µM) | 6.25 µg/mL (≈ 19.6 µM) | Cc1ccc(S(=O)(=O)N2N=Cc3cc(F)ccc3B2O)cc1 | ~25 mg/kg | 
1 µg/mL (≈ 2.16 µM) | 50 µg/mL (≈ 108 µM) | 25 µg/mL (≈ 54 µM) | 6.25 µg/mL (≈ 13.5 µM) | 1 µg/mL (≈ 2.16 µM) | 3.12 µg/mL (≈ 6.75 µM) | 3.12 µg/mL (≈ 6.75 µM) | CC(=O)Nc1ccc(S(=O)(=O)N2N=Cc3sc(Br)cc3B2O)c(Cl)c1 | 208 mg/kg | 
1 µg/mL (≈ 2.34 µM) | 25 µg/mL (≈ 58.4 µM) | 25 µg/mL (≈ 58.4 µM) | 3.12 µg/mL (≈ 7.29 µM) | 1 µg/mL (≈ 2.34 µM) | 3.12 µg/mL (≈ 7.29 µM) | 3.12 µg/mL (≈ 7.29 µM) | CC(=O)Nc1ccc(S(=O)(=O)N2N=Cc3sc(Br)cc3B2O)cc1 | 55 mg/kg | 
 | > 50 µg/mL | > 50 µg/mL | > 50 µg/mL |  | > 50 µg/mL | > 50 µg/mL | Cc1ccc(S(=O)(=O)N2N=Cc3cc(N4CCCC4)ccc3B2O)cc1 |  | > 300 mg/kg

Source: ChEMBL document CHEMBL1122708, “Preparation and antibacterial activities of new 1,2,3-diazaborine derivatives and analogues” (1984)
